Test results: ChEMBL document CHEMBL1154403, “Serotypes, Clones, and Mechanisms of Resistance of Erythromycin-Resistant Streptococcus pneumoniae Isolates Collected in Spain” (2007)
Converted amounts (≈) assume the structure as drawn.

Key:
Assay type in all cases: functional
Streptococcus pneumoniae [1] = assay: Antibacterial activity against erythromycin-resistant Streptococcus pneumoniae by microdilution method
In short: (§1)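 Broth microdilution MICs per CLSI on all 125 erythromycin-resistant pneumococcal isolates, using Mueller-Hinton broth with 2 to 5% lysed horse blood in prepared panels. Example ranges: erythromycin 0.25 to 32 μg/ml, clindamycin 0.25 to 0.5 μg/ml, penicillin 0.03 to 8 μg/ml, telithromycin 0.015 to 32 μg/ml (separate panel). Quality control strain: S. pneumoniae ATCC 49619.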

Streptococcus pneumoniae [2] = assay: Antibacterial activity against erythromycin-resistant Streptococcus pneumoniae assessed as percent resistant isolates by microdilution method; in short: as §1
Streptococcus pneumoniae [3] = assay: Antibacterial activity against erythromycin-resistant Streptococcus pneumoniae assessed as percent resistant isolates by CLSI breakpoint method
Streptococcus pneumoniae [4] = assay: Antibacterial activity against erythromycin-resistant Streptococcus pneumoniae assessed as percent sensitive isolates by CLSI breakpoint method
Streptococcus pneumoniae [5] = assay: Antibacterial activity against macrolide-resistant Streptococcus pneumoniae isolates by double-disk diffusion method
In short: (§2)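 Macrolide resistance phenotype assigned by double-disk diffusion with erythromycin (15 μg) and clindamycin (2 μg) disks placed 12 mm apart, edge to edge. After incubation, a flattened clindamycin zone next to the erythromycin disk (D zone) marked inducible resistance. A conserved clindamycin zone marked the M phenotype.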

Streptococcus pneumoniae [6] = assay: Antibacterial activity against inducible macrolide-lincosamide-streptogramin B-resistant Streptococcus pneumoniae isolates by double-disk diffusion method; in short: as §2
Streptococcus pneumoniae [7] = assay: Antibacterial activity against constitutive macrolide-lincosamide-streptogramin B-resistant Streptococcus pneumoniae isolates by double-disk diffusion method; in short: as §2
Streptococcus pneumoniae [8] = assay: Antibacterial activity Streptococcus pneumoniae expressing erm(B) and/or mef genes at 0.25 ug/ml by broth microdilution method
In short: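 Clinical erythromycin-resistant pneumococcal isolates identified by bile solubility and optochin susceptibility. MICs were determined by CLSI broth microdilution in Mueller-Hinton broth with 2 to 5% lysed horse blood, using commercial prepared panels; telithromycin was tested on a separate panel across 0.015 to 32 μg/ml. S. pneumoniae ATCC 49619 served as quality control.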

Streptococcus pneumoniae [9] = assay: Antibacterial activity against inducible macrolide-lincosamide-streptogramin B-resistant Streptococcus pneumoniae expressing erm(B) and tet(M) genes assessed as percent resistant isolates by broth microdilution method; in short: as §1

Row | SMILES | MIC (Streptococcus pneumoniae [1]) | MIC50 (Streptococcus pneumoniae [1]) | MIC90 (Streptococcus pneumoniae [1]) | Activity (Streptococcus pneumoniae [2]) | CLSI resistance breakpoint (MIC) (Streptococcus pneumoniae [3]) | Activity (Streptococcus pneumoniae [4]) | MIC (Streptococcus pneumoniae [5]) | MIC (Streptococcus pneumoniae [6]) | MIC (Streptococcus pneumoniae [7]) | Activity (Streptococcus pneumoniae [8]) | Activity (Streptococcus pneumoniae [9])
1 | CC[C@H]1OC(=O)[C@H](C)[C@@H](O[C@H]2C[C@@](C)(OC)[C@@H](O)[C@H](C)O2)[C@H](C)[C@@H](O[C@@H]2O[C@H](C)C[C@H](N(C)C)[C@H]2O)[C@](C)(O)C[C@@H](C)CN(C)[C@H](C)[C@@H](O)[C@]1(C)O [AZITHROMYCIN] | > 4 µg/mL | > 4 µg/mL | > 4 µg/mL | 100% | >=2 ug ml-1 | <=0.5 ug ml-1 | – | – | – | – | –
2 | CO/N=C(\C(=O)N[C@@H]1C(=O)N2C(C(=O)O)=C(COC(C)=O)CS[C@H]12)c1csc(N)n1 [CEFOTAXIME] | ≤ 0.06 µg/mL | 0.25 µg/mL (≈ 0.549 µM) | 0.5 µg/mL (≈ 1.1 µM) | 0.8% | >=4 ug ml-1 | <=1 ug ml-1 | – | – | – | – | –
3 | O=C(N[C@H](CO)[C@H](O)c1ccc([N+](=O)[O-])cc1)C(Cl)Cl [CHLORAMPHENICOL] | > 8 µg/mL | 2 µg/mL (≈ 6.19 µM) | > 8 µg/mL | 34.4% | >=8 ug ml-1 | <=4 ug ml-1 | – | – | – | – | –
4 | CCC[C@@H]1C[C@@H](C(=O)N[C@@H]([C@H]2O[C@H](SC)[C@H](O)[C@@H](O)[C@H]2O)[C@H](C)Cl)N(C)C1 [CLINDAMYCIN] | > 0.5 µg/mL | > 0.5 µg/mL | > 0.5 µg/mL | 87.2% | >=1 ug ml-1 | <=0.25 ug ml-1 | ≤ 0.25 µg/mL | > 0.5 µg/mL | > 0.5 µg/mL | – | –
5 | CC[C@H]1OC(=O)[C@H](C)[C@@H](O[C@H]2C[C@@](C)(OC)[C@@H](O)[C@H](C)O2)[C@H](C)[C@@H](O[C@@H]2O[C@H](C)C[C@H](N(C)C)[C@H]2O)[C@](C)(O)C[C@@H](C)C(=O)[C@H](C)[C@@H](O)[C@]1(C)O [ERYTHROMYCIN] | – | > 32 µg/mL | > 32 µg/mL | 100% | >=1 ug ml-1 | <=0.25 ug ml-1 | 2 µg/mL (≈ 2.73 µM) | ≥ 4 µg/mL | > 32 µg/mL | – | –
6 | CO[C@@H]1[C@@H](O[C@@H]2O[C@H](C)[C@@H](O[C@H]3C[C@@](C)(O)[C@@H](OC(=O)CC(C)C)[C@H](C)O3)[C@H](N(C)C)[C@H]2O)[C@@H](CC=O)C[C@@H](C)[C@@H](O)/C=C/C=C/C[C@@H](C)OC(=O)C[C@H]1OC(C)=O [JOSAMYCIN] | > 2 µg/mL | > 2 µg/mL | > 2 µg/mL | 87.2% | >=4 ug ml-1 | <=1 ug ml-1 | ≤ 0.5 µg/mL | > 2 µg/mL | > 2 µg/mL | – | –
7 | C[C@H]1COc2c(N3CCN(C)CC3)c(F)cc3c(=O)c(C(=O)O)cn1c23.C[C@H]1COc2c(N3CCN(C)CC3)c(F)cc3c(=O)c(C(=O)O)cn1c23.O [LEVOFLOXACIN] | > 4 µg/mL | 1 µg/mL | 1 µg/mL | 4% | >=8 ug ml-1 | <=2 ug ml-1 | – | – | – | – | –
8 | COc1c(N2C[C@@H]3CCCN[C@@H]3C2)c(F)cc2c(=O)c(C(=O)O)cn(C3CC3)c12 [MOXIFLOXACIN] | > 1 µg/mL | ≤ 0.25 µg/mL | ≤ 0.25 µg/mL | 2.4% | – | – | – | – | – | – | –
9 | CC[C@H]1OC(=O)[C@H](C)C(=O)[C@H](C)[C@@H](O[C@@H]2O[C@H](C)C[C@H](N(C)C)[C@H]2O)[C@](C)(OC)C[C@@H](C)C(=O)[C@H](C)[C@H]2N(CCCCn3cnc(-c4cccnc4)c3)C(=O)O[C@]12C [TELITHROMYCIN] | 0.03 µg/mL (≈ 0.0369 µM) | 0.03 µg/mL (≈ 0.0369 µM) | 0.25 µg/mL (≈ 0.308 µM) | 0% | >=4 ug ml-1 | <=1 ug ml-1 | – | – | – | 90% | –
10 | CN(C)[C@@H]1C(O)=C(C(N)=O)C(=O)[C@@]2(O)C(O)=C3C(=O)c4c(O)cccc4[C@@](C)(O)[C@H]3C[C@@H]12 [TETRACYCLINE] | > 4 µg/mL | > 4 µg/mL | > 4 µg/mL | 77.6% | >=8 ug ml-1 | <=2 ug ml-1 | – | – | – | – | 90%
11 | CN[C@H](CC(C)C)C(=O)N[C@H]1C(=O)N[C@@H](CC(N)=O)C(=O)N[C@H]2C(=O)N[C@H]3C(=O)N[C@H](C(=O)N[C@H](C(=O)O)c4cc(O)cc(O)c4-c4cc3ccc4O)[C@H](O)c3ccc(c(Cl)c3)Oc3cc2cc(c3O[C@@H]2O[C@H](CO)[C@@H](O)[C@H](O)[C@H]2O[C@H]2C[C@](C)(N)[C@H](O)[C@H](C)O2)Oc2ccc(cc2Cl)[C@H]1O [VANCOMYCIN] | 1 µg/mL (≈ 0.69 µM) | ≤ 0.25 µg/mL | 1 µg/mL (≈ 0.69 µM) | 0% | – | <=1 ug ml-1 | – | – | – | – | –
